Experiments:
OCT4 = assay: NCCIT-OCT4 response element-driven luciferase reporter assay; type: cell-based, human; details: for induction of OCT4 expression in NCCIT-OCT4 reporter cell line: histone demethylase inhibitors incubated for 48 h
NANOG = assay: NCCIT-NANOG response element-driven luciferase reporter assay; type: cell-based, human
hPSCs = assay: Viability and maintenance of hPSCs after single cell expansion; type: cell-based, human; details: 10 μM
[1] = test system: human primary fibroblasts; assay: OSKM episomal reprogramming, TRA-1-60+ colonies counting; type: cell-based
Summary of the method: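 Human primary fibroblasts, including OSKM-resistant lines and fibroblasts carrying an LTR7-EGFP promoter reporter, transfected with episomal OSKM with or without test compound; OSKM-only fibroblasts serve as comparison. ESC-like colonies stained for TRA-1-60, and reprogramming efficiency taken as the count of TRA-1-60-positive colonies.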

methylated H3K4 = assay: In vitro H3K4 methylation assay; type: biochemical; details: micromolar concentrations
KDM5 = KDM5 demethylase activity/inhibition assay; type: biochemical
KDM4 = KDM4 demethylase activity/inhibition assay; type: biochemical
LSD1 = LSD1 (Homo sapiens, UniProt O60341); assay: LSD1 activity/inhibition assay; type: biochemical
human fibroblasts = assay: qRT-PCR of reprogramming-associated genes in human fibroblasts; type: cell-based
KDM5C = KDM5C (Homo sapiens, UniProt P41229); assay: Demethylase assay on KDM5C immunoprecipitated from cells; type: biochemical
KDM5C, sequence (P41229 whole entry): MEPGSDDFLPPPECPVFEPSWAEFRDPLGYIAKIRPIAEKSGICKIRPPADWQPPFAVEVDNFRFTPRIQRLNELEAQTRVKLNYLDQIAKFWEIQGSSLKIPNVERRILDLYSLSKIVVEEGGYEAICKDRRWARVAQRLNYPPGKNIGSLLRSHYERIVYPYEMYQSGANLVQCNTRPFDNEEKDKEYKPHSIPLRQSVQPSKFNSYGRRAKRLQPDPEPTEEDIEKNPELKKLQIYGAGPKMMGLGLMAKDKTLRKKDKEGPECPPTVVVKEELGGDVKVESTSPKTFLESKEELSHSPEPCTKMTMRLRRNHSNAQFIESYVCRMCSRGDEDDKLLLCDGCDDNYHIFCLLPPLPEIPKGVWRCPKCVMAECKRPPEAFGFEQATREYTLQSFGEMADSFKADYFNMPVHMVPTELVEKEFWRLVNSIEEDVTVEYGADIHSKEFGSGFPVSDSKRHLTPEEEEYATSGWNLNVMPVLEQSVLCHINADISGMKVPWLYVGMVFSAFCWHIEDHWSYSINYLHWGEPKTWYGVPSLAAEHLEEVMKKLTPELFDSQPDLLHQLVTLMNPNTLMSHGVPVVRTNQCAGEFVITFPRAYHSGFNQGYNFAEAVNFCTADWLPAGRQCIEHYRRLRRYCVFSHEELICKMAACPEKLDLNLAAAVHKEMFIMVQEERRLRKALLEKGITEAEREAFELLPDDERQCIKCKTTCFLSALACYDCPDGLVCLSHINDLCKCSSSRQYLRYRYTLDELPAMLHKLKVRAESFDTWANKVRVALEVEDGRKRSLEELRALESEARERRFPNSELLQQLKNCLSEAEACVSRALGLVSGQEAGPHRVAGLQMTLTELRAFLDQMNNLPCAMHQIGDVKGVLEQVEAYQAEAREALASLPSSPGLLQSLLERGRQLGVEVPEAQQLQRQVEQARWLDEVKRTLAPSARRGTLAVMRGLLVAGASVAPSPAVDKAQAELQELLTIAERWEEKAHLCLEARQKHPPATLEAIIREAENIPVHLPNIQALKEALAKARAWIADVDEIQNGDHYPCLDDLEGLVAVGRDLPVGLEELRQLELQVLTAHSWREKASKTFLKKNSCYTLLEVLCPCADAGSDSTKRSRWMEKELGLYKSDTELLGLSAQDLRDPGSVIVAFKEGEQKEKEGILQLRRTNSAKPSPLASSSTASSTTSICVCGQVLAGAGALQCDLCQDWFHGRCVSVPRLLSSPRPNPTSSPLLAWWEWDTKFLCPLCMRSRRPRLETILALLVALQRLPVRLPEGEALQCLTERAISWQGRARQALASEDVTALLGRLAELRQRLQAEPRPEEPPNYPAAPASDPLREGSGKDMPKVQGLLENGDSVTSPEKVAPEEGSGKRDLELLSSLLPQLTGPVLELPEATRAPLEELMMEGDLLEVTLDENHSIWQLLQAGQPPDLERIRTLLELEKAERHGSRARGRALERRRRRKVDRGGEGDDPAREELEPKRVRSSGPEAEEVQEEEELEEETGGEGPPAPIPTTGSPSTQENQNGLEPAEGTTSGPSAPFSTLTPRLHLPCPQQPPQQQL

KDM5D = assay: Demethylase assay on KDM5D immunoprecipitated from cells; type: biochemical

With `CC(C)c1c(-c2ccccc2)[nH]c2c(C#N)cnn2c1=O` [CPI-455] as the molecule, how does the “induction of OCT4 expression in NCCIT-OCT4 reporter cell line” value (OCT4) read?
Its value is 3 fold.

Which “induction in NCCIT-OCT4 reporter cells” value (OCT4; 10 μM, 48 h) does the source give for `Cc1ccc(-c2nc3ccc(C)cn3c2CC(=O)N(C)C)cc1` [zolpidem, reference compound] here?
The value was about 2 fold.

And the “induction in NCCIT-NANOG reporter cells” value (NANOG; 10 μM, 48 h)?
The value was about 2 fold.

And the “maintenance of iPSCs” value (hPSCs)?
Its value is “promoted the maintenance”.

What about the “iPSC-like colonies in fibroblasts resistant to OSKM-mediated reprogramming” value ([1]; 10 μM, with OSKM) of the same molecule?
The value was “appeared”.

What about the “protection of H3K4 methylation” value (methylated H3K4) of the same molecule?
The value was “protected”.

What about the “inhibition of KDM5” value (KDM5; micromolar concentrations) of the same molecule?
The value was “inhibited”.

What about the “inhibition of KDM4” value (KDM4; micromolar concentrations) of the same molecule?
Its value is “inhibited”.

And the “inhibition of LSD1 activity” value (LSD1)?
Its value is “could not be detected”.

Which results are given for `Cc1ccc(-c2cn3cc(C)ccc3n2)cc1` [O4I3, 6-methyl-2-(p-tolyl)imidazo[1,2-a]pyridine]?
induction of OCT4 (OCT4; NCCIT-OCT4 reporter cells, low nanomolar doses, compared with untreated cells): ~10 fold; induction of NANOG (NANOG; NCCIT-NANOG reporter cells, low nanomolar doses, compared with untreated cells): ~10 fold; increase of CDH1 mRNA (human fibroblasts; human fibroblasts): about 100 fold; induction of NANOG mRNA (human fibroblasts; human fibroblasts): approximately 10 fold; increase of SOX2 mRNA (human fibroblasts; human fibroblasts, 50 nM): about 100 fold; induction of OCT4 mRNA (human fibroblasts; human fibroblasts, 50 nM): approximately 10 fold; CDH1 mRNA level versus hPSCs (human fibroblasts; treated human fibroblasts): approximately 10%; NANOG mRNA level versus hPSCs (human fibroblasts; treated human fibroblasts): ~1%; OCT4 mRNA level versus hPSCs (human fibroblasts; treated human fibroblasts): ~0.1%; SOX2 mRNA level versus hPSCs (human fibroblasts; treated human fibroblasts): ~1%; increase of the number of TRA-1-60-positive colonies ([1]; 50 nM added to OSKM, HF1 and HF2, compared with OSKM-only-treated fibroblasts): 10–20 times; iPSC-like colonies in fibroblasts resistant to OSKM-mediated reprogramming ([1]; HFF-LTR7-EGFP and HF4, with OSKM): appeared; episome-based reprogramming efficiency ([1]; with compound, from ∼0.01% without): ~0.1%; IC50 (KDM5; read-out: KDM5 IC50, whole-cell nuclear extraction): 0.79 nM; IC50 (KDM4; read-out: KDM4 IC50, whole-cell nuclear extraction): 249 nM; inhibition of LSD1 activity (LSD1): could not be detected; inhibitory effect on LSD1 (LSD1; even at a concentration of 100 μM): hardly detected; fold less potent IC50 on KDM5C than on KDM5A (KDM5C): 40 fold; fold less potent IC50 on KDM5D than on KDM5A (KDM5D): 20 fold

For `Clc1ccc(N/N=C(\c2ccccc2)c2ccccn2)nc1` [JIB-04], which “induction of OCT4 expression in NCCIT-OCT4 reporter cell line” value (OCT4) is on record?
Its value is 5 fold.
